Env fusion inh = HIV envelope-mediated fusion inhibition | HeLa-JRFL Env/CEM21 cell fusion, luciferase | 360,000 compounds, 1.1% hits | inhibition, % at 12.3 µM;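 active means mean replicate inhibition score of at least 50 and every replicate individually at or above 50; inconclusive means only one of the two criteria met; inactive means mean below 50 and not all replicates reaching 50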;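 further: 0% = plate neutral controls and 100% = maraviroc near 300 nM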
Cneo AK release = Cryptococcus neoformans lysis via adenylate kinase release; C. neoformans lysis, adenylate kinase release luminescence, 4 h; normalised: neutral wells 0, clomiphene wells 100; lysis activity, % at 15 µM; 360,000 compounds, 0.2% hits; AID 651654;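 active means mean lysis activity across replicates of at least 80%, whatever share of replicates individually reach that level; inactive means mean lysis activity below 80%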
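Schedule: static 4 h at 37 °C with compound, 1 h detection; system: C. neoformans cells; benchmarks: Clomiphene as positive control; buffer or medium: fresh YPD medium; measure: luminescence rise reflecting yeast cell lysis; measured by: luminescent adenylate kinase detection reagent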
esBAF inh = SWI/SNF esBAF complex inhibition. reporter increase, % at 12.5 µM. 350,000 compounds, 2% hits. mouse ES cells, Bmi1-luciferase knock-in reporter, 24 h; 100% = twice the neutral-well signal; in the data active means activation above about 40%; inconclusive means no clear call, values can overlap the other calls;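 further: 0% = median of the plate's neutral control wells and 100% = double that signal; a rise in the Bmi1 reporter signal indicates esBAF inhibition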
ERAP1 HTS inh = inhibitors of human ERAP1 aminopeptidase; AID 652197; recombinant ERAP1, Leu-AMC fluorescence, 60 min; Q9NZ08; 340,000 compounds, 0.15% hits; inhibition, % at 10.7 µM;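 active means mean replicate inhibition of at least 30%, or all replicates individually reaching that 30% level; inactive means mean below 30% and not every replicate reaching it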;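 further: 0% = neutral control wells and 100% = L-leucinethiol positive control wells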
Target sequence (Q9NZ08 whole entry, looked up): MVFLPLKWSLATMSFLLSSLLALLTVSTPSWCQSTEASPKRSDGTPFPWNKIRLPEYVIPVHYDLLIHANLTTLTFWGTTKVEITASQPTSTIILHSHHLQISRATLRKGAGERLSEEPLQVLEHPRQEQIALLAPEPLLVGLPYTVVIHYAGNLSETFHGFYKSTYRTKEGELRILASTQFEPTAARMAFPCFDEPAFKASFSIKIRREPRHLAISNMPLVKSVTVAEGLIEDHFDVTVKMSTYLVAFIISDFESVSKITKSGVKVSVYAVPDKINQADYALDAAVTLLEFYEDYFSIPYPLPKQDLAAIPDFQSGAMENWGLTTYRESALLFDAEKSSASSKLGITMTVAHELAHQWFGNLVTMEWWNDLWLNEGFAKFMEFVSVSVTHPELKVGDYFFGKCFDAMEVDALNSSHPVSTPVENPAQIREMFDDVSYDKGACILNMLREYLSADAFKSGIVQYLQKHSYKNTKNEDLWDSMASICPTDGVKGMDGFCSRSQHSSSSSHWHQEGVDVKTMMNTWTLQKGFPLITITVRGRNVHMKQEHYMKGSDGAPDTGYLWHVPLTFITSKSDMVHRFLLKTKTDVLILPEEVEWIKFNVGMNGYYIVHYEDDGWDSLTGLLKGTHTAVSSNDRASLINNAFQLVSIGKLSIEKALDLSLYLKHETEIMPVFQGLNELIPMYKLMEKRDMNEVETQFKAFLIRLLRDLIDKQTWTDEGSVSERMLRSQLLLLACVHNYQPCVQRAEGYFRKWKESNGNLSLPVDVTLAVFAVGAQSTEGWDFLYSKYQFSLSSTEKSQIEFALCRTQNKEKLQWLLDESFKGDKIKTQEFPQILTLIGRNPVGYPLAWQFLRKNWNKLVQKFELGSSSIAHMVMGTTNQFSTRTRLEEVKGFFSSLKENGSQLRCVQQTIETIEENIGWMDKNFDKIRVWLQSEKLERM
MITF TRPM1 HTS = activators of MITF-driven TRPM1 promoter activity in SK-MEL-5 cells. activation, % at 12.5 µM. SK-MEL-5 TRPM1-promoter luciferase, 24 h; % of positive control, neutral wells = 0. 300,000 compounds, 0.75% hits;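 active means mean activation of at least 80% with every replicate also reaching 80%; inconclusive means mean reaches 80% but some replicate falls short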;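 further: 0% = neutral control wells and 100% = parthenolide positive control wells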
Wnt bcat act = Wnt/beta-catenin pathway activation; Wnt/beta-catenin reporter cell assay, activator, plate reader; activation, % at 9.35 µM; 300,000 compounds, 1.2% hits; in the data active means activation above about 30%, passing the limit was not always enough; inconclusive means no clear call, values can overlap the other calls;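 further: 0% = neutral control wells and 100% = positive control wells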
Active calls of the source: *; ? = inconclusive; / = no result given; [ ] = dose if it differs, or a comment. An excerpt weighted towards active compounds, which were near 3.5% of everything screened.

SMILES | Env fusion inh | Cneo AK release | esBAF inh | ERAP1 HTS inh | MITF TRPM1 HTS | Wnt bcat act
Cc1cccnc1NC(=O)c1cc2ccccc2oc1=O | -30 | -3 | ? | 0 | 12 | 47*
Cc1cccc(/C(N)=N/OC(=O)c2cccnc2)c1 | -81 | -3 | / | 8 | 49 | 33*
Cc1cc(C)nc(N/N=C/c2cccc(Cl)c2)n1 | -19 | / | / | -2 | 35 | 2
CC=Cc1ccc2n(c1=O)C[C@H]1[C@H](CO)[C@@H](C(=O)NCC3CC3)[C@@H]2N1Cc1ccccc1OC (mixture of isomers) | 7[16.7 µM] | 0 | -3 | -1 | / | /
COCCNC(=O)C[C@H]1C[C@H]2c3cc(NS(C)(=O)=O)ccc3O[C@H]2[C@@H](CO)O1 | 2[16.7 µM] | 44 | -1 | -1 | / | /
COc1ccc2oc(=N)c(C(=O)Nc3cccc(C)c3C)cc2c1 | -69 | 0 | 80* | 1 | 70 | -4
Cc1cccc(-n2ncc3c(NCc4ccccn4)ncnc32)c1 | / | -2 | 53* | / | 69 | /
C[C@@H]1CCCCO[C@@H](CN(C)CC2CCCCC2)[C@H](C)CN([C@@H](C)CO)C(=O)c2cc(NS(=O)(=O)c3ccccc3)ccc2O1 | -24[16.7 µM] | 5 | 9 | 0 | / | /
Cc1cccc(C(=O)NNC(=O)c2ccccc2)c1 | 4 | / | / | / | 2 | /
C[C@@H]1CN([C@H](C)CO)C(=O)c2cccc(NC(=O)Nc3ccccc3)c2O[C@@H]1CN(C)S(=O)(=O)c1ccccc1 | -8[16.7 µM] | 1 | 3 | -2 | / | /
Cc1cc(NC(=O)CCC(=O)N(C2CC2)C2(C(=O)NC3CCCC3)CCC(C)CC2)no1 (stereo unspecified) | 100* | 3 | / | / | -6 | -2
COC(=O)COc1ccc(C)cc1-n1nc2ccccc2n1 | 6 | -1 | -6 | 4 | 2 | -2
N#C/C(=N\Nc1ccc(Cl)c(Cl)c1)C(=O)C1CC1 | 8 | -2 | / | 3 | / | 39*
C[C@@H]1CN([C@@H](C)CO)C(=O)Cc2cc(NC(=O)C3CCCCC3)ccc2O[C@H]1CN(C)S(=O)(=O)c1ccccc1 | 63* | 5 | 0 | 1 | -10 | -2
COc1ccccc1C(=O)COC(=O)c1cc(=O)[nH]c2ccccc12 | -10 | / | / | -1 | 11 | 3
Oc1[nH]c2ccccc2c1N=Nc1ccccc1F | -79 | / | 86* | 1 | 37 | 18
O=C(COC(=O)c1cccc(S(=O)(=O)N2CCOCC2)c1)NCc1ccccc1 | 68* | / | / | 1 | -4 | -2
Cc1cc(N2CCOCC2)nc2ccc(NC(=S)N3CCN(c4ccccc4)CC3)cc12 | -6 | / | / | -5 | -27 | 3
C[C@@H]1CCCCO[C@@H](CN(C)S(=O)(=O)c2cccs2)[C@@H](C)CN([C@@H](C)CO)C(=O)c2cc(NC(=O)NC3CCCCC3)ccc2O1 | 21[16.7 µM] | -1 | 31 | / | / | /
Fc1ccccc1Cn1nnc2c(NCCc3ccccn3)ncnc21 | / | -2 | 48* | / | 17 | /
COc1ccc(NC(=O)N2CCN(c3nc(-c4cccc(OC)c4)cs3)CC2)cc1 | 63* | -5 | 26 | / | -28 | /
C[C@H]1CCCCO[C@H](CN(C)Cc2ccc(C(=O)O)cc2)[C@@H](C)CN([C@@H](C)CO)C(=O)c2cc(NC(=O)NC3CCCCC3)ccc2O1 | 13[16.7 µM] | 4 | -3 | 1 | / | /
CCCc1cnc(N2CCN(C(=O)c3ccc(F)cc3)CC2)nc1 | 4 | -2 | 2 | 0 | -12 | 3
COc1ccccc1-c1nnc(-c2ccc(C)cc2)o1 | -108 | -8 | / | -1 | / | -1
CC1(C)CC(=O)C2=C(C1)Nc1ccccc1NC2c1ccc(F)cc1 (stereo unspecified) | 0 | 0 | 3 | -2 | -2 | 1
SMILES | Env fusion inh | Cneo AK release | esBAF inh | ERAP1 HTS inh | MITF TRPM1 HTS | Wnt bcat act
O=[N+]([O-])c1cc(Cl)ccc1-c1nc(-c2ccncc2)no1 | -41 | / | / | 12 | -1 | 7
CC(C)NC(=O)N1CC2(C1)[C@H](c1ccccc1)[C@H](CO)N2C(=O)c1ccccn1 | / | / | / | -2 | / | /
N/C(=N\OC(=O)COc1ccc2ccccc2c1Br)c1cccnc1 | -11 | / | / | 9 | / | 3
COc1ccc(C#Cc2ccc3c(c2)[C@@H]2[C@@H](CCN2S(=O)(=O)C2=NC(C)C=N2)[C@H](CO)N3C)cc1 (stereo partly specified) | / | 21 | 1 | -1 | / | /
O=C(Nc1nc(-c2ccccc2)ns1)c1cccs1 | / | 20 | 44* | 2 | 43 | 20
Fc1cccc(Cc2c(-c3ccco3)nc3c4ccccc4ccn23)c1 | 69* | -4 | 72* | -2 | / | 16
Nc1ccc(N=Nc2ccc(O)cc2)c(N)n1 | -23 | / | / | 5 | 72 | 3
Cc1ccc(OCCCC(=O)N2CCOCC2)cc1 | / | 1 | 19 | / | 16 | /
Cc1ccc(-c2nn(-c3ccccc3)cc2CO)o1 | / | -6 | 46* | / | 40 | /
C/C(=N/NS(=O)(=O)c1ccc(C)cc1)c1c(O)c2ccccc2oc1=O | 11 | -3 | 4 | -2 | -17 | -3
OC(c1cccc(Cl)c1)c1nc(-c2ccc3c(c2)OCO3)cs1 (stereo unspecified) | 7 | -3 | 2 | 3 | / | 9
CC1(C)Oc2ccc3ccc(=O)oc3c2-c2cnoc21 | 19 | 1 | 2 | 56* | 1 | -2
CC(=O)c1cnc2c(-c3cccc(Br)c3)cnn2c1C | -67 | 1 | 35 | / | 95* | 9
COc1ccc(-n2nnc3c(SCC(=O)N4CCCc5ccccc54)ncnc32)cc1 | 0 | -2 | 1 | 2 | -16 | 50*
COCCNC(=O)C[C@@H]1C[C@H]2c3cc(NC(=O)C4CCOCC4)ccc3O[C@H]2[C@H](CO)O1 | 13[16.7 µM] | 109* | -6 | 2 | / | /
Cc1cccn2c(=O)c3cc(C(=O)N4CCCCC4)sc3nc12 | -12 | 0 | 47* | -11 | 14 | 10
COCCNC(=O)c1cc2sc3ccccc3c2s1 | -110 | -1 | 2 | / | / | 46*
CCCc1nn(C)c(C(=O)Nc2ccc(CC)cc2)c1Cl | / | / | / | / | 8 | /
Cc1cc(C)c(C#N)c(OCC(=O)c2ccc(Br)cc2)n1 | 37 | 4 | -5 | / | -4 | /
O=c1[nH]c(COc2ccc(Br)cc2Cl)nc2ccccc12 | -53 | -1 | 45* | 1 | ? | 44*

Compound activity as filed in PubChem BioAssay.
